HCT116 PTEN-null – growth suppressors of cells with PTEN tumor suppressor deletion; HCT116 PTEN-null viability, CellTiter-Glo, 60 h; active compounds read low; viability, % at 10 µM; hit rate 1.2% among 140,000; AID 827;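 active = viability at or below a set limit, 4 SD under the median of all tested compounds, cut at about 3.7% in these data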;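 note: PTEN knockout HCT116 line with beta catenin targeted HCT116 as companion control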
Lung fibro prol – blocks proliferation of human lung fibroblasts. viability, % at 10 µM. LL 47 human lung fibroblast viability, ATP luminescence; active compounds read low. hit rate 1.1% among 85,000. AID 719;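 active = viability at or below 50% in the single dose screen; inactive = viability above 50%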;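 note: compound exposure lasted 72 h before the ATP readout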
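Test system: LL 47 human lung fibroblasts / Quantity: 1,150 cells in each well / Medium: IMEM growth medium with 15% fetal bovine serum / Incubation: 72 h compound exposure at 37 °C after overnight plating / Detection: CellTiter-Glo luminescence measuring cellular ATP / Read-out: % viability versus median cells-only luminescence / Benchmarks: cell-only wells, no compound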
bCat KO growth – beta-catenin-lacking colon tumor cell growth suppression; viability, % at 10 µM; HCT116 beta-catenin knockout viability, CellTiter-Glo, 60 h; active compounds read low; hit rate 1.5% among 140,000; AID 818;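 active = viability at or under a set limit, the compound median less 4 SD, cut at about 6% in these data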
HUVEC prolif 384 – inhibitors of human endothelial cell proliferation. viability, % at 10 µM (by protocol). hit rate 1.1% among 86,000. HUVEC proliferation, CellTiter-Glo luminescence, 72 h; active compounds read low;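 active = viability at or below 30%; inactive = viability above 30%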
H69AR inhibit – growth inhibitors of human H69AR lung tumor cells; H69AR lung tumor viability, ATP luminescence, 72 h; active compounds read low; AID 598; hit rate 6% among 85,000; viability, % at 10 µM;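 active = viability at or below 40%; inactive = viability above 40%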;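 note: multidrug resistant small cell line overexpressing MRP-1 efflux transporter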
Pyk2 oligo antag – blocks oligomerization of human Pyk2 in cells | z-score (the deposit names both 25 µM and 10 µM) | hit rate 0.83% among 99,000 | AID 1347419 | Q293 cells, Pyk2 FERM NanoBiT luminescence; active compounds read low;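 active = Z-score of -3 or lower, scaled per plate to the spread of control and sample wells; inactive = z-score above -3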;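 note: negative z-score means lost luminescence so less FERM oligomerization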
Target sequence (Q14289 whole entry, looked up): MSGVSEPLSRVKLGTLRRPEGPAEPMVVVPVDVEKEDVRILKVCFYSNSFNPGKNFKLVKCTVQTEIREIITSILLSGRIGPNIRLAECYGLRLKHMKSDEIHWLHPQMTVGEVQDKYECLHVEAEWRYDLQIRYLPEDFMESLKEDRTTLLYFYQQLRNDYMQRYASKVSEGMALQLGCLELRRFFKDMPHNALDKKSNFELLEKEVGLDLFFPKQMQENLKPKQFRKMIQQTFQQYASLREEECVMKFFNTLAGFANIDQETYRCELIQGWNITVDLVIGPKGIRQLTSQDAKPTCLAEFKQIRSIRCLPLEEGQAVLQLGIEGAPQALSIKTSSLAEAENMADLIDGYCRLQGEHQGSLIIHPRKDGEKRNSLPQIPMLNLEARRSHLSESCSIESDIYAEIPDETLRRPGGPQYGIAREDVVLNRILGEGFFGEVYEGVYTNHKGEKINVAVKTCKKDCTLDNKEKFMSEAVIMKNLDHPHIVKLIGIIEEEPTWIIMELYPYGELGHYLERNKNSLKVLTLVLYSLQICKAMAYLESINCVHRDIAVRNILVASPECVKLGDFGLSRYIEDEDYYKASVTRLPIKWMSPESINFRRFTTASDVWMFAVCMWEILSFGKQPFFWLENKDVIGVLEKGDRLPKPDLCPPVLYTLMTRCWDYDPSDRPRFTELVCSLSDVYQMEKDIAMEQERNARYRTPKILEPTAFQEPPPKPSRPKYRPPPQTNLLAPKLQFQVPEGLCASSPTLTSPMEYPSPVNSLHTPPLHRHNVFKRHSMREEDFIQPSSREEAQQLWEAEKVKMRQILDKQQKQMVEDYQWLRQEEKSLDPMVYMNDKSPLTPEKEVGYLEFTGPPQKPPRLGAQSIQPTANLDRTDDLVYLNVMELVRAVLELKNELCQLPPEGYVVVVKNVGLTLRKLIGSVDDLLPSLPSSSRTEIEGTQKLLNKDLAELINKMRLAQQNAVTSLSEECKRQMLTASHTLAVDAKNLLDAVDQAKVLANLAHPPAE
Each line names hits and unclear results; the compound was inactive in the other large screens. The sample as a whole holds a higher share of hits than the screen did.

CN1CCN(c2ccc(S(=O)(=O)N3CCCCC3)cn2)CC1	Pyk2 oligo antag -3.9
Cc1cc(N2CCN(S(=O)(=O)c3ccccc3)CC2)c2ccccc2n1	none
O=C(c1ccc(C#CC2(O)CCCCC2)cc1)N1CCN(C(c2ccccc2)c2ccccc2)CC1	H69AR inhibit 34
O=C(Nc1ccc2cn[nH]c2c1)c1ccccc1F	none (no result: Lung fibro prol, HUVEC prolif 384, H69AR inhibit, Pyk2 oligo antag)
CCN(c1ccccc1)S(=O)(=O)c1ccc(OC)c(OC)c1	none
CCc1nc(N2CCCCC2C)c2oc3ccccc3c2n1 (stereo unspecified)	H69AR inhibit 22
CCOC(=O)c1c2ccc(OCC(=O)N/N=C/c3ccc(Cl)cc3)cc2n2ccccc12	HCT116 PTEN-null 2.3, bCat KO growth 1.8 (no result: Lung fibro prol, HUVEC prolif 384, H69AR inhibit, Pyk2 oligo antag)
CCOC(=O)c1ccc(NC(=O)c2c(C)[nH]c(C(=O)OCC)c2C)cc1	Lung fibro prol 49.2
N/C(=N\OC(=O)COc1ccc2ccccc2c1)c1cccnc1	none (no result: Lung fibro prol, HUVEC prolif 384, H69AR inhibit, Pyk2 oligo antag)
COc1cc2[nH]c(=O)n(CCC(=O)N3CCN(c4cc(Cl)ccc4C)CC3)c(=O)c2cc1OC	HCT116 PTEN-null 1.9, Lung fibro prol 3.0, bCat KO growth 2.1, HUVEC prolif 384 2.0, H69AR inhibit 0.5
Cc1c(C(c2ccc([N+](=O)[O-])cc2)c2c(C)n(C)n(-c3ccccc3)c2=O)c(=O)n(-c2ccccc2)n1C	none (no result: Lung fibro prol, HUVEC prolif 384, H69AR inhibit)
COc1ccc(NC(=O)/C(=C\c2ccc(OS(=O)(=O)c3ccc(C)cc3)cc2)NC(=O)c2ccccc2)cc1	none
COc1cc(C(=O)Nc2ccc(S(=O)(=O)N(C)c3ccccc3)cc2)cc(OC)c1OC	none (no result: Lung fibro prol, HUVEC prolif 384, H69AR inhibit, Pyk2 oligo antag)
N#Cc1cc2c(nc1SCC(=O)Nc1sc3c(c1C#N)CCC3)CCC2	H69AR inhibit 33.8
Cc1cccnc1NC(=O)c1c(O)c2cccc3c2n(c1=O)CCC3	H69AR inhibit 2.8
O=C(Nc1nc(-c2ccc(S(=O)(=O)N3CCCC3)cc2)cs1)c1cccs1	Pyk2 oligo antag -3.2
O=c1c2ccccc2sn1-c1ccccc1	none (no result: Lung fibro prol, HUVEC prolif 384, H69AR inhibit)
OCCN1CCN(c2cc(-c3ccccc3)c3ccccc3n2)CC1	none (no result: Lung fibro prol, HUVEC prolif 384, H69AR inhibit, Pyk2 oligo antag)
O=S(=O)(c1ccc(S(=O)(=O)N2CCCC3(CCCCC3)C2)cc1)N1CCCCC1	H69AR inhibit 35
CC(C)C1CC(CCNCc2ccc(N(C)C)cc2)(c2ccccc2)CCO1 (stereo unspecified)	HCT116 PTEN-null 2.6, bCat KO growth 2.3 (no result: Lung fibro prol, HUVEC prolif 384, H69AR inhibit, Pyk2 oligo antag)
COc1ccc(C(c2sc3ncnn3c2O)N2CC(C)OC(C)C2)cc1OC (stereo unspecified)	HUVEC prolif 384 29 (no result: Pyk2 oligo antag)
O=C(OCc1nc2ccc(Cl)cc2n1CCO)c1ccc(O)cc1	none (no result: Lung fibro prol, HUVEC prolif 384, H69AR inhibit, Pyk2 oligo antag)
Cc1ccc(S(=O)(=O)Oc2ccc(/C=C(/NC(=O)c3ccccc3)C(=O)Nc3ccccc3)cc2)cc1	H69AR inhibit 32.0
Cc1cc(SCC#N)n2nc(C)c(-c3ccc(Cl)cc3)c2n1	none
COc1cc(NC(=O)c2cc(-c3cccs3)on2)cc(OC)c1OC	H69AR inhibit 22.7
Cc1cc(=O)oc2cc(OCc3ccc(C(=O)OCC(=O)Nc4ccccc4OC(F)F)cc3)ccc12	none (no result: Lung fibro prol, HUVEC prolif 384, H69AR inhibit, Pyk2 oligo antag)
CSc1nccc(-c2nn(-c3ccc(C)cc3)ccc2=O)n1	H69AR inhibit 24
COC(=O)CSc1nc(N)c2c3c(sc2n1)CCCC3	none
CCn1c(SCc2c(Cl)cccc2Cl)nnc1-c1nn(-c2ccccc2)ccc1=O	none (no result: Lung fibro prol, HUVEC prolif 384, H69AR inhibit)
COc1ccc(Cn2c(-c3ccc(OC)cc3)nc3ccccc32)cc1	none
COc1ccc(-n2nc(C(=O)NCc3ccco3)c3c4ccccc4n(C)c3c2=O)cc1Cl	Lung fibro prol 34, H69AR inhibit 25
Cc1ccc(-n2nc(C)c(NS(=O)(=O)c3ccccc3)c2C)cc1C	none
Cc1cccc(CSc2cccc3cccnc23)c1	HCT116 PTEN-null 2.8, bCat KO growth 4.9 (no result: Lung fibro prol, HUVEC prolif 384, H69AR inhibit)
O=[N+]([O-])c1ccc2nc(-c3ccc(Cl)cc3)[nH]c2c1	HCT116 PTEN-null 2.7 (no result: Lung fibro prol, HUVEC prolif 384, H69AR inhibit, Pyk2 oligo antag)
Cc1cc(C)n(-c2nc(NCC3CCCO3)c3c4c(sc3n2)COC(C)(C)C4)n1 (stereo unspecified)	H69AR inhibit 10 (no result: Pyk2 oligo antag)

Screening data (PubChem BioAssay)
